Measured values published in ChEMBL document CHEMBL5303300, “EUbOPEN Chemogenomics Library - Multiplex” (2023).
Values joined by “and” are separate entries in the source; they are usually repeats but may differ in a detail not shown here. Identical values can stand only once.

Columns and labels:
Assay type in all cases: toxicity, cell-based
U2OS = experiment: Multiplex assay against U2OS; conditions: human, number of replicates 2
How it was run: (§1)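 Phenotypes for tubulin, mitochondrial mass and membrane permeability are expressed as per cents of healthy-nucleus cells. Cells were stained live at seeding with Hoechst33342, BioTracker Green Microtubule Cytoskeleton Dye, MitoTracker Red and Annexin V Alexa Fluor 680, then imaged after compound addition on a CQ1 microscope at 37°C and 5% CO2. Machine-learning gating in CellPathfinder separated Hoechst high-intensity objects from normal cells, divided normal cells by nuclear state (healthy, pyknosed, fragmented) and divided pyknosed cells into mitotic or apoptotic.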

HEK-293T = experiment: Multiplex assay against HEK293T; conditions: human, number of replicates 2; how it was run: as §1
Fibroblast = experiment: Multiplex assay against human fibroblast; conditions: number of replicates 2; how it was run: as §1
[1] = 12 h, 1 µM, compound concentration 1 uM
[2] = 12 h, 10 µM, compound concentration 10 uM
[3] = 24 h, 1 µM, compound concentration 1 uM
[4] = 24 h, 10 µM, compound concentration 10 uM
[5] = 48 h, 1 µM, compound concentration 1 uM
[6] = 48 h, 10 µM, compound concentration 10 uM

## CS(=O)(=O)c1ccc(C(=O)Nc2ccc(F)c(COc3ccc(Br)cc3CN3CC[C@H](O)C3)c2)c(Cl)c1.O=CO
U2OS; [1]
  Population Apoptotic (%): 60%
  Population Healthy Nuclei (%): 60% and 82%
  Population Normal (%): 100%
  Population Pyknosed Nuclei (%): 10%
U2OS; [2]
  Population Apoptotic (%): 91% and 68%
  Population Healthy Nuclei (%): 41% and 73%
  Population Normal (%): 100% and 98%
  Population Pyknosed Nuclei (%): 22%
U2OS; [3]
  Population Apoptotic (%): 77% and 65%
  Population Healthy Nuclei (%): 62% and 84%
  Population Normal (%): 100%
  Population Pyknosed Nuclei (%): 13%
U2OS; [4]
  Population Apoptotic (%): 71% and 92%
  Population Healthy Nuclei (%): 61% and 47%
  Population Normal (%): 98% and 100%
U2OS; [5]
  Population Apoptotic (%): 100% and 93%
  Population Healthy Nuclei (%): 67% and 88%
  Population Normal (%): 100%
  Population Pyknosed Nuclei (%): 9%
U2OS; [6]
  Population Apoptotic (%): 94% and 89%
  Population Healthy Nuclei (%): 23% and 51%
  Population Normal (%): 97% and 100%
  Population Pyknosed Nuclei (%): 41% and 39%
HEK-293T; [1]
  Population Apoptotic (%): 55% and 45%
  Population Healthy Nuclei (%): 81% and 82%
  Population Mitotic Cells (%): 44% and 54%
  Population Normal (%): 94% and 93%
  Total Cell Count: 519 and 629
HEK-293T; [2]
  Population Apoptotic (%): 61% and 58%
  Population Healthy Nuclei (%): 87% and 82%
  Population Normal (%): 91% and 88%
  Total Cell Count: 484 and 427
HEK-293T; [3]
  Population Apoptotic (%): 60% and 47%
  Population Healthy Nuclei (%): 80% and 83%
  Population Mitotic Cells (%): 52%
  Population Normal (%): 92% and 93%
  Total Cell Count: 796 and 885
HEK-293T; [4]
  Population Apoptotic (%): 69% and 68%
  Population Healthy Nuclei (%): 85% and 79%
  Population Mitotic Cells (%): 30%
  Population Normal (%): 90% and 91%
  Total Cell Count: 489 and 456
HEK-293T; [5]
  Population Apoptotic (%): 29% and 26%
  Population Healthy Nuclei (%): 83% and 86%
  Population Mitotic Cells (%): 70% and 73%
  Population Normal (%): 89% and 92%
  Total Cell Count: 1639 and 1757
HEK-293T; [6]
  Population Apoptotic (%): 74% and 55%
  Population Healthy Nuclei (%): 82% and 85%
  Population Mitotic Cells (%): 25% and 44%
  Population Normal (%): 86% and 90%
  Total Cell Count: 548 and 631
Fibroblast; [1]
  Population Apoptotic (%): 42% and 43%
  Population Fragmented Nuclei (%): 7% and 9%
  Population Healthy Nuclei (%): 63% and 67%
  Population Hoechst High Intensity Objects (%): 0%
  Population Normal (%): 100%
  Total Cell Count: 217 and 239
Fibroblast; [2]
  Population Apoptotic (%): 42% and 43%
  Population Fragmented Nuclei (%): 21%
  Population Healthy Nuclei (%): 50% and 52%
  Population Hoechst High Intensity Objects (%): 0%
  Population Normal (%): 100% and 99%
  Total Cell Count: 194 and 258
Fibroblast; [3]
  Population Apoptotic (%): 42% and 57%
  Population Fragmented Nuclei (%): 10% and 14%
  Population Healthy Nuclei (%): 64% and 69%
  Population Hoechst High Intensity Objects (%): 0%
  Population Normal (%): 100% and 99%
  Total Cell Count: 220 and 253
Fibroblast; [4]
  Population Apoptotic (%): 72% and 81%
  Population Fragmented Nuclei (%): 15%
  Population Healthy Nuclei (%): 62% and 52%
  Population Hoechst High Intensity Objects (%): 0%
  Population Normal (%): 100% and 99%
  Total Cell Count: 197 and 255
Fibroblast; [5]
  Population Apoptotic (%): 71% and 78%
  Population Fragmented Nuclei (%): 18% and 14%
  Population Healthy Nuclei (%): 64% and 73%
  Population Hoechst High Intensity Objects (%): 0%
  Population Normal (%): 99%
  Total Cell Count: 244 and 243
Fibroblast; [6]
  Population Apoptotic (%): 88%
  Population Fragmented Nuclei (%): 20% and 15%
  Population Healthy Nuclei (%): 58% and 63%
  Population Hoechst High Intensity Objects (%): 0%
  Population Normal (%): 100% and 98%
  Total Cell Count: 178 and 242
